In data set [1] the test system is Homo sapiens. The data set can be described thus: Clearance not mediated by CVVHF in critically ill patient with sepsis at […], iv administered every 8 hrs by HPLC method. The note with it: in vivo. Details: route intravenous. The class given is ADME, organism-based.
Data set [2] deals with Burkholderia pseudomallei. Put plainly: Antimicrobial activity against Burkholderia pseudomallei. The class given is functional.
For data set [3], the species on record is Homo sapiens. The data set can be described thus: Plasma protein binding in patient with acute kidney injury. The class given is ADME, organism-based.
Data set [4] in a line: Cmax in critically ill patient with sepsis at […], iv administered every 8 hrs by HPLC method. The class given is ADME, organism-based. More on the design: route intravenous. Particulars: human, in vivo. Summed up: (§1)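 Meropenem 1,000 mg as reconstituted IV bolus via central venous catheter every 8 h in septic ICU patients on CVVHF. Plasma sampled predose and at 15–480 min, plus 0–8 h urine. Levels measured by validated C18 HPLC-UV at 298 nm with ertapenem internal standard. Noncompartmental analysis used linear trapezoidal AUC0-8 and AUMC, and λz from 2–8 h log-linear regression.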

Data set [5] is described as follows: fT>MIC in patient with acute kidney injury infected with Burkholderia pseudomallei. The class given is functional. An outline of the steps: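 Ten critically ill septic patients with AKI on high-volume CVVHF received meropenem 1,000 mg every 8 h as a central-venous bolus. Plasma was assayed by HPLC-UV at 298 nm with an ertapenem internal standard. Concentration-time data were compared with an MIC of 4 mg/liter.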

The test system of data set [6] is Homo sapiens. Put plainly: Ultrafiltration flow rate in critically ill patient with sepsis receiving high-volume continuous venovenous hemofiltration at […], iv administered every 8 hrs by HPLC method. The class given is ADME, organism-based. Details: route intravenous. The note with it: in vivo.
For data set [7], the system named is Homo sapiens. The data set can be described thus: Hemofiltration clearance in critically ill patient with sepsis receiving high-volume continuous venovenous hemofiltration at […], iv administered every 8 hrs by HPLC method. The class given is ADME, organism-based. More on the design: route intravenous. The note with it: in vivo. Summed up: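 Same 1,000 mg q8h IV bolus regimen on CVVHF. Filter was changed if it was over 3 h old at the start of sampling. Pre- and postfilter blood and ultrafiltrate were collected at matched times over 0–480 min, and all ultrafiltrate was collected for the interval. Concentrations were measured by HPLC-UV. CVVHF clearance = ultrafiltrate amount/AUC0-8; […].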

A short description of data set [8]: Renal clearance in critically ill patient with sepsis at […], iv administered every 8 hrs by HPLC method. It counts as ADME, organism-based, Kidney. More on the design: route intravenous. Particulars: human, in vivo, read-out: CL_renal (converted). An outline of the steps: as §1

Converted amounts (≈) assume the structure as drawn.

These results are taken from ChEMBL document CHEMBL1275249, “Meropenem dosing in critically ill patients with sepsis receiving high-volume continuous venovenous hemofiltration” (Antimicrob Agents Chemother, 2010).

As a reminder, the MIC90 is an inhibitory concentration at the 90% level, which refers to growth in some studies and to a panel of isolates in others. Low values mean higher susceptibility, high ones lower susceptibility. Broadly, the Cmax is the peak of the concentration-time curve.

With `C[C@@H](O)[C@H]1C(=O)N2C(C(=O)O)=C(S[C@@H]3CN[C@H](C(=O)N(C)C)C3)[C@H](C)[C@H]12` [MEROPENEM], the CL was determined as 2.4 L/h in the data set with Homo sapiens [1] and 3.5 L/h in the data set on Homo sapiens [7]. For the same compound, the MIC90 in data set [2] was 4 µg/mL (≈ 10.4 µM). Also, the Activity in the data set listed under Homo sapiens [3] turned out to be 2%; in the data set on Homo sapiens [6] it was 4.4 L/h. Also, in data set [4], the highest concentration (Cmax) turned out to be 56.6 µg/mL. For the same compound, the “fT>MIC” value in data set [5] worked out at 40%. In addition, the CL renal at 8 h in data set [8] was 0.0833 mL/min.
